From publication PMC9250355 (Molecular Biology of the Cell, 2022)
One block for each molecule: values may come before it.

Columns and labels:
[1] = tested on: S. pombe strains (pxl1 wild type and pxl1 mutants); assay: Serial dilution growth assay in the presence of LatA; assay type: cell-based; settings: low-dose LatA (0.20 μM), 32°C
Outline: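 Strains were grown in liquid YE at 25°C. Three 10-fold serial dilutions starting at 4 × 10^6 cells/ml were spotted on YE agar containing 0.20 µM LatA or DMSO. Plates were incubated at 32°C for 2–5 d, then colonies were imaged by scanner.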

[2] = biological target: Pxl1 PxxP^6 peptide (residues 177–188), biotin-labeled (S. pombe)

Molecule: C/C1=C/C(=O)O[C@@H]2C[C@@H](CC[C@H](C)/C=C\C=C\CC1)O[C@@](O)([C@@H]1CSC(=O)N1)C2 [LatA, latrunculin A]
sensitivity of pxl1 mutants to LatA [1]: no evidence of sensitivity

Kd [2]: 1900 nM
B1: GST-Cdc15C1 (residues 600–end) (domain or fragment)
chain: MRRRQSTSVDDEAPVSLSKTSSSTRLNGLGYHSRNTSIASDIDGVPKKSTLGAPPAAHTSAQMQRMSNSFASQTKQVFGEQRTENSARESLRHSRSNMSRSPSPMLSRRSSTLRPSFERSASSLSVRQSDVVSPAPSTRARGQSVSGQQRPSSSMSLYGEYNKSQPQLSMQRSVSPNPLGPNRRSSSVLQSQKSTSSNTSNRNNGGYSGSRPSSEMGHRYGSMSGRSMRQVSQRSTSRARSPEPTNRNSVQSKNVDPRATFTAEGEPILGYVIALYDYQAQIPEEISFQKGDTLMVLRTQEDGWWDGEIINVPNSKRGLFPSNFVQTV
